# Measured values taken from ChEMBL document CHEMBL4196069 (Eur J Med Chem, 2018).
# Key:
# HL-60 = test: Antiproliferative activity against human HL60 cells after 72 hrs by MTT assay; format: functional, cell-based; settings: HL-60, 72 h
# Outline: (§1)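 Cells pre-incubated 24 h at 37 °C in humidified 5% CO2, then exposed to compounds for 72 h. MTT (5 mg/mL) was added for 4 h, formazan was dissolved in DMSO, and OD was read at 570 nm. Vehicle control was 0.1% DMSO. IC50 was calculated from inhibition ratios as the mean ± SD of three independent experiments.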
# Bel7402/5-FU = test: Antiproliferative activity against human Bel7402/5-FU cells after 72 hrs by MTT assay; format: functional, cell-based; outline: as §1
# L02 = test: Antiproliferative activity against human LO2 cells after 72 hrs by MTT assay; format: cell-based; settings: L02, 72 h; outline: as §1
# Bel-7402 [1] = test: Cell cycle arrest in human Bel7402 cells assessed as accumulation at G1 phase at 0.125 uM after 72 hrs by propidium iodide staining-based flow cytometric method (reference value: 39.28%); format: functional
# Bel-7402 [2] = test: Cell cycle arrest in human Bel7402 cells assessed as accumulation at G2/M phase at 0.25 uM after 72 hrs by propidium iodide staining-based flow cytometric method (reference value: 23.71%); format: functional
# Bel-7402 [3] = test: Cell cycle arrest in human Bel7402 cells assessed as accumulation at S phase at 0.25 uM after 72 hrs by propidium iodide staining-based flow cytometric method (reference value: 37.02%); format: functional
# Bel-7402 [4] = test: Cell cycle arrest in human Bel7402 cells assessed as accumulation at G1 phase after 72 hrs by propidium iodide staining-based flow cytometric method; format: functional
# Bel-7402 [5] = test: Induction of apoptosis in human Bel7402 cells after 72 hrs by Annexin V-FITC/propidium iodide staining based flow cytometry; format: functional, cell-based
# Bel-7402 [6] = test: Induction of apoptosis in human Bel7402 cells assessed as early apoptotic cells at 0.125 uM after 72 hrs by Annexin V-FITC/propidium iodide staining based flow cytometry (reference value: 1.65%); format: functional
# Bel-7402 [7] = test: Induction of apoptosis in human Bel7402 cells assessed as necrotic cells at 0.125 uM after 72 hrs by Annexin V-FITC/propidium iodide staining based flow cytometry (reference value: 13.05%); format: functional
# Bel-7402 [8] = test: Induction of apoptosis in human Bel7402 cells assessed as viable cells at 0.125 uM after 72 hrs by Annexin V-FITC/propidium iodide staining based flow cytometry (reference value: 82.48%); format: functional; settings: Bel-7402, 72 h, read-out: Activity
# Bel-7402 [9] = test: Induction of apoptosis in human Bel7402 cells assessed as early apoptotic cells at 0.25 uM after 72 hrs by Annexin V-FITC/propidium iodide staining based flow cytometry (reference value: 1.65%); format: functional
# Bel-7402 [10] = test: Induction of apoptosis in human Bel7402 cells assessed as viable cells at 0.5 uM after 72 hrs by Annexin V-FITC/propidium iodide staining based flow cytometry (reference value: 82.48%); format: functional; settings: Bel-7402, 72 h, read-out: Activity
# Bel-7402 [11] = test: Induction of mitochondrial membrane depolarization in human Bel7402 cells after 24 to 48 hrs by JC1 staining based flow cytometric analysis; format: functional, cell-based
# Bel-7402 [12] = test: Induction of mitochondrial membrane depolarization in human Bel7402 cells assessed as cells with mitochondrial membrane potential loss at 0.125 uM after 24 to 48 hrs by JC-1 staining based flow cytometric analysis (reference value: 6.17%); format: functional
# Bel-7402 [13] = test: Induction of mitochondrial membrane depolarization in human Bel7402 cells assessed as cell with intact mitochondrial membrane potential at 0.25 uM after 24 to 48 hrs by JC-1 staining based flow cytometric analysis (reference value: 98.83%); format: functional
# Bel-7402 [14] = test: Induction of mitochondrial membrane depolarization in human Bel7402 cells assessed as cell with intact mitochondrial membrane potential at 0.5 uM after 24 to 48 hrs by JC-1 staining based flow cytometric analysis (reference value: 98.83%); format: functional
compound,measurement,setting,value
C[C@H]1CCC/C=C/[C@@H]2C[C@H](O)C[C@H]2[C@H](OC(=O)c2ccc(N(CCCl)CCCl)cc2)/C=C/C(=O)O1,IC50,HL-60,4.48 µM
same,IC50,Bel7402/5-FU,0.84 µM
same,IC50,L02,9.74 µM
same,Activity,Bel-7402 [1],43.8%
same,Activity,Bel-7402 [2],13.27%
same,Activity,Bel-7402 [3],32.48%
same,Activity,Bel-7402 [4],Dose-dependent effect
same,Activity,Bel-7402 [5],Dose-dependent effect
same,Activity,Bel-7402 [6],10.49%
same,Activity,Bel-7402 [7],3.45%
same,viability at 0.125 µM,Bel-7402 [8],80.6%
same,Activity,Bel-7402 [9],22.69%
same,viability at 0.5 µM,Bel-7402 [10],38.5%
same,Activity,Bel-7402 [11],Dose-dependent effect
same,Activity,Bel-7402 [12],16.06%
same,Activity,Bel-7402 [13],70.4%
same,Activity,Bel-7402 [14],56.15%
